# Reference: ChEMBL document CHEMBL4190270, “Novel 4-arylaminoquinazoline derivatives with (E)-propen-1-yl moiety as potent EGFR inhibitors with enhanced antiproliferative activities against tumor cells” (Eur J Med Chem, 2017)
# Calls of active or inactive are those of the source. The rule behind the calls is not given here.
# How the values were obtained:
# [1] = system: NCI-H1975; assay: Antiproliferative activity against human NCI-H1975 cells harboring EGFR L858R/T790M mutant after 72 hrs by MTT assay; assay type: functional, cell-based; settings: NCI-H1975, 72 h
# [2] = system: SW480; assay: Antiproliferative activity against human SW480 cells harboring wild type EGFR after 72 hrs by MTT assay; assay type: functional, cell-based; settings: SW480, 72 h
# [3] = system: A-431; assay: Antiproliferative activity against human A431 cells harboring wild type EGFR after 72 hrs by MTT assay; assay type: functional, cell-based; settings: A-431, 72 h
# Summary of the method: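 Cells grown in DMEM or 1640 with 10% FBS, penicillin/streptomycin and 2 mM L-glutamine, plated in 96 wells for 24 h at 37 °C under 5% CO2. Exposed to compound as an 8-point series, or to 0.5% DMSO, for 72 h. Then MTT (5 mg/ml) for 4 h, formazan dissolved in DMSO, absorbance read at 570 nm (630 nm reference). IC50 by nonlinear regression; mean ± SD of at least three independent experiments.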
# [4] = system: A549; assay: Antiproliferative activity against human A549 cells harboring wild type EGFR/K-Ras mutant after 72 hrs by MTT assay; assay type: functional, cell-based; settings: A549, 72 h
# [5] = biological target: T1, Epidermal growth factor receptor (Homo sapiens, UniProt P00533); settings: A549, at 25 µM
# [6] = biological target: T1, Epidermal growth factor receptor; settings: A549, at 25 µM; remark: listed apart in the source
# [7] = system: A549; assay: Effect on total ERK1/2 protein expression in human A549 cells at 1 to 25 uM preincubated for 2 hrs followed by EGF stimulation for 10 mins by Western blot analysis; assay type: ADME, cell-based; settings: a549, 10 min
# Summary of the method: (§1)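 Cells grown in 6-well plates with 10% FBS to 90% confluence, then serum-starved 24 h. Exposed to a dose range of compound, or to 25 μM reference drug, for 2 h, then stimulated with 50 ng/mL EGF for 10 min at 37 °C. Lysed in RIPA with protease/phosphatase inhibitors. 20 µg protein run on 10% SDS-PAGE, transferred to PVDF, blocked with 5% milk, immunoblotted and detected by ECL.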
# [8] = system: Epidermal growth factor receptor (Homo sapiens), P00533 [L858R,T790M]; assay: Inhibition of EGF-induced EGFR L858R/T790M double mutant phosphorylation at Y992-residue in human NCI-H1975 cells preincubated for 2 hrs followed by EGF stimulation for 10 mins by Western blot analysis; assay type: cell-based; summary of the method: as §1
# [9] = system: Epidermal growth factor receptor (Homo sapiens), P00533 [L858R,T790M]; assay: Inhibition of EGF-induced EGFR L858R/T790M double mutant phosphorylation at Tyr-residue in human NCI-H1975 cells preincubated for 2 hrs followed by EGF stimulation for 10 mins by Western blot analysis; assay type: cell-based; summary of the method: as §1
# [10] = biological target: T1, Epidermal growth factor receptor; assay type: cell-based, HEK293
# [11] = system: A549; assay: Effect on total AKT protein expression in human A549 cells at 1 to 25 uM preincubated for 2 hrs followed by EGF stimulation for 10 mins by Western blot analysis; assay type: ADME, cell-based; settings: a549, 10 min; summary of the method: as §1
# [12] = biological target: T1, Epidermal growth factor receptor; settings: A549, at 25 µM; remark: listed apart in the source
# [13] = biological target: T1, Epidermal growth factor receptor; assay: Inhibition of EGF-induced EGFR phosphorylation at Y1086-residue in human A549 cells at 5 uM preincubated for 2 hrs followed by EGF stimulation for 10 mins by Western blot analysis; assay type: cell-based; summary of the method: as §1
# [14] = system: Epidermal growth factor receptor (Homo sapiens), P00533 [L858R,T790M]; assay: Inhibition of EGFR L858R/T790M double mutant in human NCI-H1975 cells assessed as reduction in EGF-induced ERK1/2 phosphorylation at T202/Y204 residues at 25 uM preincubated for 2 hrs followed by EGF stimulation for 10 mins by Western blot analysis; assay type: cell-based; summary of the method: as §1
# [15] = biological target: T1, Epidermal growth factor receptor; assay: Inhibition of EGFR in human A549 cells assessed as reduction in EGF-induced Akt phosphorylation at S473 residue at 5 uM preincubated for 2 hrs followed by EGF stimulation for 10 mins by Western blot analysis; assay type: cell-based; summary of the method: as §1
# [16] = system: Epidermal growth factor receptor (Homo sapiens), P00533 [L858R,T790M]; settings: NCI-H1975, at 25 µM
# [17] = biological target: T1, Epidermal growth factor receptor; settings: A549, at 25 µM; remark: listed apart in the source
# [18] = biological target: T1, Epidermal growth factor receptor; assay: Inhibition of EGF-induced EGFR phosphorylation at Tyr-residue in human A549 cells at 5 uM preincubated for 2 hrs followed by EGF stimulation for 10 mins by Western blot analysis; assay type: cell-based; summary of the method: as §1
# [19] = biological target: T1, Epidermal growth factor receptor; settings: A549, at 25 µM; remark: listed apart in the source
# [20] = system: Epidermal growth factor receptor (Homo sapiens), P00533 [L858R,T790M]; assay: Inhibition of EGFR L858R/T790M double mutant in human NCI-H1975 cells assessed as reduction in EGF-induced Akt phosphorylation at Ser473 residue at 25 uM preincubated for 2 hrs followed by EGF stimulation for 10 mins by Western blot analysis; assay type: cell-based; summary of the method: as §1
# [21] = biological target: T1, Epidermal growth factor receptor; assay: Inhibition of EGFR in human A549 cells assessed as reduction in EGF-induced ERK1/2 phosphorylation at T202/Y204 residues at 5 uM preincubated for 2 hrs followed by EGF stimulation for 10 mins by Western blot analysis; assay type: cell-based; summary of the method: as §1
# [22] = biological target: T1, Epidermal growth factor receptor; assay: Inhibition of EGFR in human A549 cells assessed as reduction in EGF-induced STAT3 phosphorylation at 1 to 25 uM preincubated for 2 hrs followed by EGF stimulation for 10 mins by Western blot analysis; assay type: cell-based; summary of the method: as §1
# [23] = biological target: T1, Epidermal growth factor receptor; assay: Inhibition of EGF-induced EGFR phosphorylation at Y992-residue in human A549 cells at 5 uM preincubated for 2 hrs followed by EGF stimulation for 10 mins by Western blot analysis; assay type: cell-based; summary of the method: as §1
# [24] = system: Epidermal growth factor receptor (Homo sapiens), P00533 [L858R,T790M]; assay: Inhibition of EGF-induced EGFR L858R/T790M double mutant phosphorylation at Y1068-residue in human NCI-H1975 cells preincubated for 2 hrs followed by EGF stimulation for 10 mins by Western blot analysis; assay type: cell-based; summary of the method: as §1
# [25] = system: A549; assay: Effect on total EGFR protein expression in human A549 cells at 1 to 25 uM preincubated for 2 hrs followed by EGF stimulation for 10 mins by Western blot analysis; assay type: ADME, cell-based; settings: a549, 10 min; summary of the method: as §1
# T1 sequence (P00533 whole entry): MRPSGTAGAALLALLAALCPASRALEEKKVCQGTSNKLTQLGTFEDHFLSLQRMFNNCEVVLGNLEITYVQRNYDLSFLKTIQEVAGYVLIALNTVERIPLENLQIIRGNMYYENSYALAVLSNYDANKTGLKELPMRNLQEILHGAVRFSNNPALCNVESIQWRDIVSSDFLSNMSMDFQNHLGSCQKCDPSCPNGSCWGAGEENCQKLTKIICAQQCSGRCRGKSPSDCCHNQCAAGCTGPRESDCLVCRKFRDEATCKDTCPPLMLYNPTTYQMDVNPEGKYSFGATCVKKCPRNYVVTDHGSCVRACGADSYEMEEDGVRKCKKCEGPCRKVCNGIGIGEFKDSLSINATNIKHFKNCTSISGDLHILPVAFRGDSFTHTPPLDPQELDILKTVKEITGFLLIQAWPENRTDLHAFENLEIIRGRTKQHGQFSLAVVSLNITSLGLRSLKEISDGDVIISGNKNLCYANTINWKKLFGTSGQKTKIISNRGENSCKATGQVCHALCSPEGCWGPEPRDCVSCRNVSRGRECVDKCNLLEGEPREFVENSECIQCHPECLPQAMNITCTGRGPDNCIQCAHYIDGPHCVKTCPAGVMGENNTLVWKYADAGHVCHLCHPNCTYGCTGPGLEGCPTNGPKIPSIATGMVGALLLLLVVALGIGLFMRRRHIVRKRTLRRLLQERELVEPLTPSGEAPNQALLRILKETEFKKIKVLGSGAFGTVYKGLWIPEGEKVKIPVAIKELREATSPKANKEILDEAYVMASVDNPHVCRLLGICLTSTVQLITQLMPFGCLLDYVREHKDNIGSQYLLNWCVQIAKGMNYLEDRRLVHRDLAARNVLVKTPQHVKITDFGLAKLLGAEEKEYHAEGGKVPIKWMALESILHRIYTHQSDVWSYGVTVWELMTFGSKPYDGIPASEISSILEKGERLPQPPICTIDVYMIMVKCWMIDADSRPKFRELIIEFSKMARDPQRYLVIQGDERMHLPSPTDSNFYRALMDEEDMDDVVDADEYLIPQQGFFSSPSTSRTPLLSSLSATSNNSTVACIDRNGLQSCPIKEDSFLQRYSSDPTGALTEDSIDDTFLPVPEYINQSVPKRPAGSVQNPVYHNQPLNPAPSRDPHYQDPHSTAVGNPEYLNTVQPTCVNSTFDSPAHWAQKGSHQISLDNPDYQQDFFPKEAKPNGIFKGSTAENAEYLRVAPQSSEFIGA
# Sequence of Epidermal growth factor receptor (Homo sapiens), P00533 [L858R,T790M] (P00533 whole entry T790M/L858R, looked up): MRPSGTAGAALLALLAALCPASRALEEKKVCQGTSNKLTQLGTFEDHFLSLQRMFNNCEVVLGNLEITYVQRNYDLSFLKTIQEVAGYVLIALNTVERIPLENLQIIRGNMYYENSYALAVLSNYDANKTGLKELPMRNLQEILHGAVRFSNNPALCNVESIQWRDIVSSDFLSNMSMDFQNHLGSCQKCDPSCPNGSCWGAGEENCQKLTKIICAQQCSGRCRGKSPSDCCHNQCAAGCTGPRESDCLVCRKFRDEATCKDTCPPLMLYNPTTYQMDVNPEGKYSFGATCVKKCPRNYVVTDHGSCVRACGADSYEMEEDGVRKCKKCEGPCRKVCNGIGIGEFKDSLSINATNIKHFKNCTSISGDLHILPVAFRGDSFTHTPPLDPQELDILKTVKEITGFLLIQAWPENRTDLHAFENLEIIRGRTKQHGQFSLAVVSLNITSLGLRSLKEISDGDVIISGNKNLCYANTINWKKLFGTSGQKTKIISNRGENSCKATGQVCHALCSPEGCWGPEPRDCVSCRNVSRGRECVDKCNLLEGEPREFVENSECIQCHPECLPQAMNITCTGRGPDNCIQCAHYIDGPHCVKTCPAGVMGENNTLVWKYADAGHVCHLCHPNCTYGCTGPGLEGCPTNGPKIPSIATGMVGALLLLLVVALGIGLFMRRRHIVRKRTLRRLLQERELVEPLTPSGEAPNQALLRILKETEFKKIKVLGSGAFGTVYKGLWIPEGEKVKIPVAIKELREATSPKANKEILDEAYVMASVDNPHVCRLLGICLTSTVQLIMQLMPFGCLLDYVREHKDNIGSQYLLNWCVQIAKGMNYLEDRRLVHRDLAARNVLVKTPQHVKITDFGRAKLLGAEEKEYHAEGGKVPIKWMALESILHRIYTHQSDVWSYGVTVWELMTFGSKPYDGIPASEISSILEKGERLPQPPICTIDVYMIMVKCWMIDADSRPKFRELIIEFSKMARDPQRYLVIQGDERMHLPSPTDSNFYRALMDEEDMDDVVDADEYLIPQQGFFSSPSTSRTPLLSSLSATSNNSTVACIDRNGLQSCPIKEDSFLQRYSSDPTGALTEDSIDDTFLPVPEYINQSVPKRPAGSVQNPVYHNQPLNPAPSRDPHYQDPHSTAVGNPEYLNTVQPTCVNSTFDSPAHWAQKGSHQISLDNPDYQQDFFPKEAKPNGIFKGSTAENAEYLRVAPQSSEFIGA
structure (smiles),measurement,setting,value
C/C=C/c1ccc(Nc2ncnc3cc(OCCCN4CCOCC4)c(OC)cc23)cc1,IC50,[1],10.8 µM
same,IC50,[2],11.6 µM
same,IC50,[3],6.34 µM
same,IC50,[4],10.3 µM
C/C=C/c1ccc(Nc2ncnc3ccc(OCCCN4CCOCC4)cc23)cc1,IC50,[1],23.9 µM
same,IC50,[2],10.4 µM
same,IC50,[3],12 µM
same,IC50,[4],17.4 µM
C/C=C/c1ccc(Nc2ncnc3cc4c(cc23)OCCO4)cc1,IC50,[1],> 100 µM
same,IC50,[2],34 µM
same,IC50,[3],> 100 µM
same,IC50,[4],38.2 µM
C/C=C/c1ccc(Nc2ncnc3cc(OC)c(OCCN4CCOCC4)cc23)cc1,IC50,[1],> 100 µM
same,IC50,[2],28.2 µM
same,IC50,[3],47.1 µM
same,IC50,[4],26.5 µM
C/C=C/c1ccc(Nc2ncnc3cc(OCc4ccccc4)c(OCc4ccccc4)cc23)cc1,IC50,[1],44.1 µM
same,IC50,[2],37 µM
same,IC50,[3],28.1 µM
same,IC50,[4],36.5 µM
C/C=C/c1ccc(Nc2ncnc3cc(OCCOC)c(OCCOC)cc23)cc1,IC50,[1],27.7 µM
same,IC50,[2],43.6 µM
same,IC50,[3],23.9 µM
same,IC50,[4],24.7 µM
C/C=C/c1ccc(Nc2ncnc3cc(OCCN4CCOCC4)c(OC)cc23)cc1,IC50,[1],> 100 µM
same,IC50,[2],27.6 µM
same,IC50,[3],22.4 µM
same,IC50,[4],37.5 µM
C/C=C/c1ccc(Nc2ncnc3cc(OCCCN4CCOCC4)c(OCCCN4CCOCC4)cc23)cc1,inhibition,[5],Active
same,inhibition,[6],Active
same,Activity,[7],Non-Toxic
same,inhibition,[8],Dose-dependent effect
same,inhibition,[9],Dose-dependent effect
same,IC50,[10],0.0207 µM
same,Activity,[11],Non-Toxic
same,inhibition,[12],Active
same,inhibition,[13],Active
same,inhibition,[14],Active
same,inhibition,[15],Active
same,inhibition,[16],Active
same,inhibition,[17],Active
same,inhibition,[18],Active
same,inhibition,[19],Active
same,inhibition,[20],Active
same,inhibition,[21],Active
same,inhibition,[22],inactive
same,inhibition,[23],Active
same,inhibition,[24],Dose-dependent effect
same,Activity,[25],Non-Toxic
C/C=C/c1ccc(Nc2ncnc3cc(OC)c(OCCCN4CCOCC4)cc23)cc1,IC50,[1],38.9 µM
same,IC50,[2],14.7 µM
same,IC50,[3],13.9 µM
same,IC50,[4],10.3 µM
CS(=O)(=O)CCNCc1ccc(-c2ccc3ncnc(Nc4ccc(OCc5cccc(F)c5)c(Cl)c4)c3c2)o1 [LAPATINIB],IC50,[1],9.08 µM
C/C=C/c1ccc(Nc2ncnc3ccc(-c4ccc(CNCCS(C)(=O)=O)o4)cc23)cc1,IC50,[1],> 100 µM
same,IC50,[2],56.3 µM
same,IC50,[3],37.6 µM
same,IC50,[4],84.5 µM
C/C=C/c1ccc(Nc2ncnc3ccc(OCCN4CCOCC4)cc23)cc1,IC50,[1],> 100 µM
same,IC50,[2],62.6 µM
same,IC50,[3],57.7 µM
same,IC50,[4],85.3 µM
